In ChEMBL document CHEMBL3580569, “N-Substituted Quinolinonyl Diketo Acid Derivatives as HIV Integrase Strand Transfer Inhibitors and Their Activity against RNase H Function of Reverse Transcriptase” (J Med Chem, 2015):

Assays:
[1] = target: Human immunodeficiency virus type 1 reverse transcriptase (Human immunodeficiency virus 1) (UniProt Q72547); test: Inhibition of RNase H function of HIV1 reverse transcriptase using DNA/RNA hybrid as substrate at 10 uM by fluorescence spectrometer analysis
Outline: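 RNase H activity of HIV-1 RT was measured with an RNA/DNA hybrid substrate at 250 nM final, with 150–800 ng RT, in 50 mM Tris-HCl pH 8.0, 60 mM KCl, 10 mM MgCl2 and 1% DMSO, against DMSO-only wells. Fluorescence (ex 485/em 520 nm) was read each minute over 10 min at 37 °C. Percent inhibition at 10 μM = 100(v0−vi)/v0 from initial rates, run in triplicate.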

[2] = target: T1, Human immunodeficiency virus type 1 integrase (Human immunodeficiency virus 1, UniProt Q7ZJM1)
[3] = system: Human immunodeficiency virus 1; test: Antiviral activity against HIV-1 3B infected in human HeLa-CD4-LTR-beta-gal cells assessed as inhibition of viral replication by SpectraMax GEMINI-XS plate reader analysis; assay type: functional, organism-based; details: Human immunodeficiency virus 1, 3B
Outline: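 HeLa-CD4-LTR-β-gal cells kept in DMEM, 10% serum, 0.5 mg/mL G418; seeded 10000 cells/well the day before. Drug 3-fold serially diluted over six points on cells (top 50 μM), then fresh medium or concentrated HIV-1(IIIB) supernatant added.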

[4] = target: T1, Human immunodeficiency virus type 1 integrase; remark: listed apart in the source
HeLa = test: Cytotoxicity against human HeLa-CD4-LTR-beta-gal cells after 24 hrs by ATPlite reagent based luminescence analysis; assay type: cell-based
[5] = Selectivity index, ratio of CC50 for human HeLa-CD4-LTR-beta-gal cells to EC50 for HIV-1 3B infected in human HeLa-CD4-LTR-beta-gal cells; assay type: toxicity; details: read-out: Ratio CC50/EC50

T1 sequence (Q7ZJM1 whole entry): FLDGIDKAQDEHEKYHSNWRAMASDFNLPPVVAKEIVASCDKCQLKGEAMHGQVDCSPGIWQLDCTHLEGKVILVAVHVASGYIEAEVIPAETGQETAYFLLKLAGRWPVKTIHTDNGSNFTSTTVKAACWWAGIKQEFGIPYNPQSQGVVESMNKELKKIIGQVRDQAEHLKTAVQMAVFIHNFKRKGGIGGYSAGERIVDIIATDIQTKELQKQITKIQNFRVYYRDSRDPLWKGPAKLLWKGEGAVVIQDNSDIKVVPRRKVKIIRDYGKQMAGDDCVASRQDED

CCOC(=O)/C(O)=C/C(=O)c1cn(Cc2ccc(Cl)cc2)c2ccccc2c1=O
inhibition [1]: 16.1%
IC50 [2]: > 37 µM
EC50 [3]: > 50 µM
IC50 [4]: > 37 µM

O=C(O)/C(O)=C/C(=O)c1cn(Cc2ccc(F)c(Cl)c2)c2ccccc2c1=O
inhibition [1]: 25%
IC50 [2]: 0.19 µM
EC50 [3]: > 50 µM
IC50 [4]: 21 µM

CCOC(=O)/C(O)=C/C(=O)c1cn(Cc2cc(F)ccc2F)c2ccccc2c1=O
inhibition [1]: 30%
IC50 [2]: 3.7 µM
EC50 [3]: > 50 µM

CCOC(=O)/C(O)=C/C(=O)c1cn(Cc2cccc(OC)c2)c2ccccc2c1=O
inhibition [1]: 4.9%
CC50 (HeLa): 44 µM
IC50 [2]: 16 µM
EC50 [3]: 8.5 µM
IC50 [4]: > 333 µM
selectivity ratio [5]: 5.2

O=C(O)/C(O)=C/C(=O)c1cn(Cc2ccccc2)c2ccccc2c1=O
inhibition [1]: 9.6%
CC50 (HeLa): > 50 µM
IC50 [2]: 0.034 µM
EC50 [3]: 15.5 µM
IC50 [4]: 4 µM

CCOC(=O)/C(O)=C/C(=O)c1cn(Cc2cc(C)cc(C)c2)c2ccccc2c1=O
inhibition [1]: 21%
IC50 [2]: 1.3 µM
EC50 [3]: > 50 µM

O=C(O)/C(O)=C/C(=O)c1cn(Cc2ccncc2)c2ccccc2c1=O
inhibition [1]: -2.6%
IC50 [2]: 16 µM
EC50 [3]: > 50 µM
IC50 [4]: > 1000 µM

CCOC(=O)/C(O)=C/C(=O)c1cn(Cc2ccc(O)cc2)c2ccccc2c1=O
inhibition [1]: 26%
CC50 (HeLa): > 50 µM
IC50 [2]: 1.4 µM
EC50 [3]: 30.9 µM
IC50 [4]: > 333 µM
selectivity ratio [5]: > 1.6

O=C(O)/C(O)=C/C(=O)c1cn(Cc2ccc(F)cc2)c2cc(Cl)c(Cl)cc2c1=O
IC50 [4]: > 50 µM

Cc1nnc(C(=O)NC(C)(C)c2nc(C(=O)NCc3ccc(F)cc3)c(O)c(=O)n2C)o1
CC50 (HeLa): > 50 µM

O=C(O)/C(O)=C/C(=O)c1cn(Cc2ccc(F)c(Cl)c2)c2c(Cl)cccc2c1=O
inhibition [1]: 16%
IC50 [2]: 0.096 µM
EC50 [3]: 50 µM
IC50 [4]: 9.8 µM

CCOC(=O)/C(O)=C/C(=O)c1cn(Cc2ccccc2)c2ccccc2c1=O
inhibition [1]: -3.3%
CC50 (HeLa): > 50 µM
IC50 [2]: 0.7 µM
EC50 [3]: 1 µM
IC50 [4]: > 1000 µM
selectivity ratio [5]: > 50

CCOC(=O)/C(O)=C/C(=O)c1cn(Cc2ccccc2OC)c2ccccc2c1=O [20, RDS-2163]
inhibition [1]: 11.4%
CC50 (HeLa): > 50 µM
IC50 [2]: 1.4 µM
EC50 [3]: 2.6 µM
IC50 [4]: > 333 µM
selectivity ratio [5]: > 19.2

COc1cc2c(cc1Cc1cccc(Cl)c1F)c(=O)c(C(=O)O)cn2[C@H](CO)C(C)C
CC50 (HeLa): > 50 µM
EC50 [3]: 0.0142 µM

CCOC(=O)/C(O)=C/C(=O)c1cn(Cc2ccncc2)c2ccccc2c1=O
inhibition [1]: -5.6%
IC50 [2]: 14 µM
EC50 [3]: > 50 µM
IC50 [4]: > 333 µM

COc1cccc(Cn2cc(C(=O)/C=C(\O)C(=O)O)c(=O)c3ccccc32)c1 [RDS-2161]
inhibition [1]: 1.9%
IC50 [2]: 0.14 µM
EC50 [3]: > 50 µM
IC50 [4]: > 4.1 µM

CCOC(=O)/C(O)=C/C(=O)c1cn(Cc2ccc([N+](=O)[O-])cc2)c2ccccc2c1=O
inhibition [1]: 31.9%
IC50 [2]: > 37 µM
EC50 [3]: > 50 µM
IC50 [4]: > 37 µM

O=C(O)/C(O)=C/C(=O)c1cn(CCCCc2ccccc2)c2ccccc2c1=O
inhibition [1]: 33%
IC50 [2]: < 0.45 µM
EC50 [3]: > 50 µM
IC50 [4]: > 333 µM

CCOC(=O)/C(O)=C/C(=O)c1cn(Cc2cccc(Cl)c2F)c2ccccc2c1=O
inhibition [1]: 21%
CC50 (HeLa): > 50 µM
IC50 [2]: 1.08 µM
EC50 [3]: 10 µM
IC50 [4]: 1.08 µM
selectivity ratio [5]: > 5

CCOC(=O)/C(O)=C/C(=O)c1cn(Cc2ccc(F)c(Cl)c2)c2c(Cl)cccc2c1=O
inhibition [1]: 24%
IC50 [2]: 25.1 µM
EC50 [3]: > 50 µM
IC50 [4]: > 333 µM

CCOC(=O)/C(O)=C/C(=O)c1cn(Cc2cc(F)cc(F)c2)c2ccccc2c1=O
inhibition [1]: 24%
CC50 (HeLa): > 50 µM
IC50 [2]: 11 µM
EC50 [3]: 32.4 µM
selectivity ratio [5]: > 1.5

CCOC(=O)/C(O)=C/C(=O)c1cn(CCCCc2ccccc2)c2ccccc2c1=O
inhibition [1]: 19.4%
IC50 [2]: 120 µM
EC50 [3]: > 50 µM
IC50 [4]: > 333 µM

CCOC(=O)/C(O)=C/C(=O)c1cn(Cc2c(F)cccc2F)c2ccccc2c1=O
inhibition [1]: 4.1%
CC50 (HeLa): > 50 µM
IC50 [2]: 0.25 µM
EC50 [3]: < 0.2 µM
IC50 [4]: > 12.3 µM
selectivity ratio [5]: > 250

O=C(O)/C(O)=C/C(=O)c1cn(Cc2cccc(Cl)c2F)c2ccccc2c1=O
inhibition [1]: 12%
CC50 (HeLa): > 50 µM
IC50 [2]: 0.018 µM
EC50 [3]: 23.4 µM
IC50 [4]: 1.75 µM
selectivity ratio [5]: > 2.1

CCOC(=O)/C(O)=C/C(=O)c1cn(Cc2ccc3ccccc3c2)c2ccccc2c1=O
inhibition [1]: 29.7%
IC50 [2]: 32 µM
EC50 [3]: > 50 µM
IC50 [4]: > 333 µM

CCOC(=O)/C(O)=C/C(=O)c1cn(Cc2ccc(F)c(F)c2)c2ccccc2c1=O
inhibition [1]: 24%
CC50 (HeLa): > 50 µM
IC50 [2]: 5.5 µM
EC50 [3]: 9.8 µM
selectivity ratio [5]: > 5.1

CCOC(=O)/C(O)=C/C(=O)c1cn(Cc2ccc3ccccc3n2)c2ccccc2c1=O
inhibition [1]: 4.4%
IC50 [2]: 3.5 µM
EC50 [3]: > 50 µM
IC50 [4]: > 1000 µM

O=C(O)/C(O)=C/C(=O)c1cn(Cc2ccc3ccccc3n2)c2ccccc2c1=O
inhibition [1]: 16.4%
IC50 [2]: 0.4 µM
EC50 [3]: > 50 µM
IC50 [4]: 70 µM

CCOC(=O)/C(O)=C/C(=O)c1cn(Cc2ccccc2F)c2cc(Cl)ccc2c1=O
inhibition [1]: 2.8%
CC50 (HeLa): > 50 µM
EC50 [3]: 11 µM
selectivity ratio [5]: > 4.5

CCOC(=O)/C(O)=C/C(=O)c1cn(Cc2ccc(F)cc2F)c2ccccc2c1=O
inhibition [1]: 3%
CC50 (HeLa): > 50 µM
IC50 [2]: 2.2 µM
EC50 [3]: 0.58 µM
selectivity ratio [5]: > 86.2

O=C(O)/C(O)=C/C(=O)c1cn(Cc2ccc3ccccc3c2)c2ccccc2c1=O
inhibition [1]: 40.7%
CC50 (HeLa): > 50 µM
IC50 [2]: < 0.45 µM
EC50 [3]: 4.8 µM
IC50 [4]: 18 µM
selectivity ratio [5]: > 10.4

CCOC(=O)/C(O)=C/C(=O)c1cn(Cc2ccc(OC)cc2)c2ccccc2c1=O
inhibition [1]: 10%
IC50 [2]: > 37 µM
EC50 [3]: > 50 µM
IC50 [4]: > 37 µM

CCOC(=O)/C(O)=C/C(=O)c1cn(Cc2ccccc2F)c2ccccc2c1=O
inhibition [1]: 2.8%
CC50 (HeLa): > 50 µM
IC50 [2]: 0.28 µM
EC50 [3]: 1.5 µM
IC50 [4]: 125 µM
selectivity ratio [5]: > 33.4

CCOC(=O)/C(O)=C/C(=O)c1cn(Cc2ccc(F)c(Cl)c2)c2ccccc2c1=O
inhibition [1]: 18%
CC50 (HeLa): > 50 µM
IC50 [2]: 3.1 µM
EC50 [3]: 17.4 µM
IC50 [4]: 266 µM
selectivity ratio [5]: > 2.9

O=C(O)/C(O)=C/C(=O)c1cn(Cc2cccc(F)c2)c2ccccc2c1=O
inhibition [1]: 2.4%
CC50 (HeLa): > 50 µM
IC50 [2]: 0.015 µM
EC50 [3]: 28.2 µM
IC50 [4]: 4.6 µM
selectivity ratio [5]: > 1.8
